From ChEMBL document CHEMBL5724801, “EUbOPEN Chemogenomics Library - Multiplex” (2024)
“And” between values parts separate entries of the source, which are not always exact repeats. Equal entries are not always repeated.

System: Fibroblast
Experiment: Multiplex assay against human fibroblast
Type: toxicity, cell-based
Procedure, shortened: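 With compound added, live cells were imaged on a CQ1 microscope at 37°C and 5% CO2; staining with Hoechst33342, BioTracker Green Microtubule Cytoskeleton Dye, MitoTracker Red and Annexin V Alexa Fluor 680 had been done at seeding. The CellPathfinder machine-learning gating scheme split cells into Hoechst high-intensity objects or normal cells, normal cells into healthy, pyknosed or fragmented nuclei, and pyknosed cells into mitotic or apoptotic. The tubulin, mitochondrial-mass and membrane-permeability phenotypes are per cents of healthy-nucleus cells.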

[1] = 12 h, 1 µM, compound concentration 1 uM
[2] = 12 h, 10 µM, compound concentration 10 uM
[3] = 24 h, 1 µM, compound concentration 1 uM
[4] = 24 h, 10 µM, compound concentration 10 uM
[5] = 48 h, 1 µM, compound concentration 1 uM
[6] = 48 h, 10 µM, compound concentration 10 uM

## Cc1c(CC(=O)O)c2cccnc2n1Cc1ccc(S(C)(=O)=O)cc1C(F)(F)F [FEVIPIPRANT]
[1]
  Population Apoptotic (%): 44% and 25%
  Population Fragmented Nuclei (%): 22% and 33%
  Population Healthy Nuclei (%): 60% and 48%
  Population Hoechst High Intensity Objects (%): 3%
  Population Mitochondria Different-Phenotype (%): 3% and 12%
  Population Mitotic Cells (%): 55% and 74%
  Population Normal (%): 96%
  Population Pyknosed Nuclei (%): 18% and 17%
  Population Tubulin-Different-Phenotype (%): 20% and 56%
  Total Cell Count: 156
[2]
  Population Apoptotic (%): 34% and 22%
  Population Fragmented Nuclei (%): 10% and 21%
  Population Healthy Nuclei (%): 71% and 54%
  Population Hoechst High Intensity Objects (%): 3% and 5%
  Population Membrane Permeable-Phenotype (%): 1% and 9%
  Population Mitochondria Different-Phenotype (%): 4% and 6%
  Population Mitotic Cells (%): 65% and 77%
  Population Normal (%): 96% and 94%
  Population Pyknosed Nuclei (%): 17% and 23%
  Population Tubulin-Different-Phenotype (%): 25% and 55%
  Total Cell Count: 132 and 139
[3]
  Population Apoptotic (%): 55% and 52%
  Population Fragmented Nuclei (%): 14% and 35%
  Population Healthy Nuclei (%): 66% and 47%
  Population Hoechst High Intensity Objects (%): 3%
  Population Membrane Permeable-Phenotype (%): 1% and 4%
  Population Mitochondria Different-Phenotype (%): 5% and 8%
  Population Mitotic Cells (%): 44% and 48%
  Population Normal (%): 96%
  Population Pyknosed Nuclei (%): 19% and 17%
  Population Tubulin-Different-Phenotype (%): 23% and 50%
  Total Cell Count: 156 and 150
[4]
  Population Apoptotic (%): 57% and 31%
  Population Fragmented Nuclei (%): 16% and 22%
  Population Healthy Nuclei (%): 67% and 55%
  Population Hoechst High Intensity Objects (%): 1% and 7%
  Population Membrane Permeable-Phenotype (%): 1% and 5%
  Population Mitochondria Different-Phenotype (%): 2% and 5%
  Population Mitotic Cells (%): 42% and 68%
  Population Normal (%): 98% and 92%
  Population Pyknosed Nuclei (%): 16% and 21%
  Population Tubulin-Different-Phenotype (%): 24% and 52%
  Total Cell Count: 130 and 146
[5]
  Population Apoptotic (%): 65% and 63%
  Population Fragmented Nuclei (%): 16% and 39%
  Population Healthy Nuclei (%): 67% and 47%
  Population Hoechst High Intensity Objects (%): 5% and 6%
  Population Membrane Permeable-Phenotype (%): 0% and 4%
  Population Mitochondria Different-Phenotype (%): 4% and 8%
  Population Mitotic Cells (%): 35% and 36%
  Population Normal (%): 94% and 93%
  Population Pyknosed Nuclei (%): 16% and 12%
  Population Tubulin-Different-Phenotype (%): 16% and 47%
  Total Cell Count: 132 and 157
[6]
  Population Apoptotic (%): 73% and 58%
  Population Fragmented Nuclei (%): 22% and 32%
  Population Healthy Nuclei (%): 62% and 53%
  Population Hoechst High Intensity Objects (%): 2%
  Population Membrane Permeable-Phenotype (%): 0% and 3%
  Population Mitochondria Different-Phenotype (%): 3% and 2%
  Population Mitotic Cells (%): 26% and 41%
  Population Normal (%): 97%
  Population Pyknosed Nuclei (%): 14%
  Population Tubulin-Different-Phenotype (%): 29% and 52%
  Total Cell Count: 132 and 171

## CN1CCN(c2cc(-c3ccccc3)nc(N)n2)CC1
[1]
  Population Apoptotic (%): 47% and 37%
  Population Fragmented Nuclei (%): 15% and 28%
  Population Healthy Nuclei (%): 68% and 45%
  Population Hoechst High Intensity Objects (%): 2% and 5%
  Population Membrane Permeable-Phenotype (%): 1% and 11%
  Population Mitochondria Different-Phenotype (%): 10% and 11%
  Population Mitotic Cells (%): 52% and 62%
  Population Normal (%): 97% and 94%
  Population Pyknosed Nuclei (%): 15% and 26%
  Population Tubulin-Different-Phenotype (%): 25% and 66%
  Total Cell Count: 135 and 97
[2]
  Population Apoptotic (%): 48% and 36%
  Population Fragmented Nuclei (%): 16% and 40%
  Population Healthy Nuclei (%): 67% and 36%
  Population Hoechst High Intensity Objects (%): 2% and 7%
  Population Membrane Permeable-Phenotype (%): 0% and 10%
  Population Mitochondria Different-Phenotype (%): 6% and 12%
  Population Mitotic Cells (%): 51% and 64%
  Population Normal (%): 97% and 92%
  Population Pyknosed Nuclei (%): 15% and 22%
  Population Tubulin-Different-Phenotype (%): 44% and 67%
  Total Cell Count: 216 and 118
[3]
  Population Apoptotic (%): 75% and 47%
  Population Fragmented Nuclei (%): 17% and 36%
  Population Healthy Nuclei (%): 65% and 44%
  Population Hoechst High Intensity Objects (%): 2%
  Population Membrane Permeable-Phenotype (%): 1% and 8%
  Population Mitochondria Different-Phenotype (%): 3% and 8%
  Population Mitotic Cells (%): 25% and 52%
  Population Normal (%): 97%
  Population Pyknosed Nuclei (%): 16% and 18%
  Population Tubulin-Different-Phenotype (%): 19% and 50%
  Total Cell Count: 145 and 106
[4]
  Population Apoptotic (%): 41% and 29%
  Population Fragmented Nuclei (%): 12% and 33%
  Population Healthy Nuclei (%): 70% and 43%
  Population Hoechst High Intensity Objects (%): 2%
  Population Membrane Permeable-Phenotype (%): 1% and 4%
  Population Mitochondria Different-Phenotype (%): 6%
  Population Mitotic Cells (%): 58% and 70%
  Population Normal (%): 97%
  Population Pyknosed Nuclei (%): 17% and 23%
  Population Tubulin-Different-Phenotype (%): 41% and 64%
  Total Cell Count: 213 and 107
[5]
  Population Apoptotic (%): 70% and 50%
  Population Fragmented Nuclei (%): 22% and 36%
  Population Healthy Nuclei (%): 62% and 49%
  Population Hoechst High Intensity Objects (%): 2% and 3%
  Population Membrane Permeable-Phenotype (%): 0% and 2%
  Population Mitochondria Different-Phenotype (%): 2% and 6%
  Population Mitotic Cells (%): 30% and 50%
  Population Normal (%): 97% and 96%
  Population Pyknosed Nuclei (%): 15% and 14%
  Population Tubulin-Different-Phenotype (%): 20% and 54%
  Total Cell Count: 137 and 101
[6]
  Population Apoptotic (%): 40% and 66%
  Population Fragmented Nuclei (%): 26% and 50%
  Population Healthy Nuclei (%): 58% and 39%
  Population Hoechst High Intensity Objects (%): 3%
  Population Membrane Permeable-Phenotype (%): 0% and 9%
  Population Mitochondria Different-Phenotype (%): 0% and 9%
  Population Mitotic Cells (%): 59% and 33%
  Population Normal (%): 96%
  Population Pyknosed Nuclei (%): 14% and 10%
  Population Tubulin-Different-Phenotype (%): 31% and 60%
  Total Cell Count: 227 and 114

## CC(=O)O[C@H]1C(=O)[C@@]2(C)[C@H]([C@H](OC(=O)c3ccccc3)[C@]3(O)C[C@H](OC(=O)[C@H](O)[C@@H](NC(=O)c4ccccc4)c4ccccc4)C(C)=C1C3(C)C)[C@]1(OC(C)=O)CO[C@@H]1C[C@@H]2O [PACLITAXEL]
[2]
  Population Apoptotic (%): 65% and 39%
  Population Fragmented Nuclei (%): 19% and 34%
  Population Healthy Nuclei (%): 63% and 39%
  Population Hoechst High Intensity Objects (%): 5% and 1%
  Population Membrane Permeable-Phenotype (%): 0% and 6%
  Population Mitochondria Different-Phenotype (%): 10% and 13%
  Population Mitotic Cells (%): 34% and 60%
  Population Normal (%): 94% and 98%
  Population Pyknosed Nuclei (%): 16% and 25%
  Population Tubulin-Different-Phenotype (%): 17% and 44%
  Total Cell Count: 167 and 111
[4]
  Population Apoptotic (%): 70% and 30%
  Population Fragmented Nuclei (%): 19% and 36%
  Population Healthy Nuclei (%): 63% and 45%
  Population Hoechst High Intensity Objects (%): 1% and 2%
  Population Membrane Permeable-Phenotype (%): 0% and 6%
  Population Mitochondria Different-Phenotype (%): 9% and 10%
  Population Mitotic Cells (%): 29% and 70%
  Population Normal (%): 98% and 97%
  Population Pyknosed Nuclei (%): 16% and 18%
  Total Cell Count: 164 and 114
[6]
  Population Apoptotic (%): 76% and 54%
  Population Fragmented Nuclei (%): 31% and 48%
  Population Healthy Nuclei (%): 50% and 42%
  Population Hoechst High Intensity Objects (%): 4% and 0%
  Population Membrane Permeable-Phenotype (%): 0% and 3%
  Population Mitochondria Different-Phenotype (%): 16% and 9%
  Population Mitotic Cells (%): 23% and 45%
  Population Normal (%): 95% and 100%
  Population Pyknosed Nuclei (%): 17% and 8%
  Population Tubulin-Different-Phenotype (%): 20% and 40%
  Total Cell Count: 177 and 129

## Cc1cc(Nc2ncc(Cl)c(Nc3ccccc3S(=O)(=O)C(C)C)n2)c(OC(C)C)cc1C1CCNCC1 [CERITINIB]
[1]
  Population Apoptotic (%): 11.76% and 21.15%
  Population Fragmented Nuclei (%): 7.37% and 5.85%
  Population Healthy Nuclei (%): 53.46% and 68.78%
  Population Hoechst High Intensity Objects (%): 0%
  Population Membrane Permeable-Phenotype (%): 4.31% and 0.71%
  Population Mitochondria Different-Phenotype (%): 43.1% and 31.21%
  Population Mitotic Cells (%): 88.24% and 78.85%
  Population Normal (%): 100%
  Population Pyknosed Nuclei (%): 39.17% and 25.37%
  Population Tubulin-Different-Phenotype (%): 63.79% and 60.99%
  Total Cell Count: 217 and 205
[2]
  Population Apoptotic (%): 42.37% and 52.35%
  Population Fragmented Nuclei (%): 13.51% and 3.96%
  Population Healthy Nuclei (%): 22.7% and 22.28%
  Population Hoechst High Intensity Objects (%): 0%
  Population Mitochondria Different-Phenotype (%): 7.14% and 6.67%
  Population Mitotic Cells (%): 57.63% and 47.65%
  Population Normal (%): 100%
  Population Pyknosed Nuclei (%): 63.78% and 73.76%
  Population Tubulin-Different-Phenotype (%): 38.1% and 77.78%
  Total Cell Count: 185 and 202
[3]
  Population Apoptotic (%): 20% and 32.43%
  Population Fragmented Nuclei (%): 9.43% and 7.69%
  Population Healthy Nuclei (%): 68.03% and 74.52%
  Population Hoechst High Intensity Objects (%): 0%
  Population Membrane Permeable-Phenotype (%): 4.22% and 0%
  Population Mitochondria Different-Phenotype (%): 29.52% and 27.74%
  Population Mitotic Cells (%): 80% and 67.57%
  Population Normal (%): 100%
  Population Pyknosed Nuclei (%): 22.54% and 17.79%
  Population Tubulin-Different-Phenotype (%): 62.05% and 63.23%
  Total Cell Count: 244 and 208
[4]
  Population Apoptotic (%): 65.28% and 58.33%
  Population Fragmented Nuclei (%): 19.9% and 22.16%
  Population Healthy Nuclei (%): 43.37% and 59.28%
  Population Hoechst High Intensity Objects (%): 0%
  Population Mitochondria Different-Phenotype (%): 12.94% and 7.83%
  Population Mitotic Cells (%): 34.72% and 41.67%
  Population Normal (%): 100%
  Population Pyknosed Nuclei (%): 36.73% and 18.56%
  Population Tubulin-Different-Phenotype (%): 37.65% and 81.74%
  Total Cell Count: 196 and 194
[5]
  Population Fragmented Nuclei (%): 13.85% and 7.43%
  Population Healthy Nuclei (%): 77.7% and 84.65%
  Population Hoechst High Intensity Objects (%): 0%
  Population Membrane Permeable-Phenotype (%): 1.74% and 1.75%
  Population Mitochondria Different-Phenotype (%): 11.74% and 9.94%
  Population Mitotic Cells (%): 88% and 50%
  Population Normal (%): 100%
  Population Pyknosed Nuclei (%): 8.45% and 7.92%
  Population Tubulin-Different-Phenotype (%): 36.09% and 50.88%
  Total Cell Count: 296 and 202
[6]
  Population Apoptotic (%): 73.33% and 50%
  Population Fragmented Nuclei (%): 20.63% and 58.73%
  Population Healthy Nuclei (%): 71.43% and 38.1%
  Population Hoechst High Intensity Objects (%): 0%
  Population Mitotic Cells (%): 26.67% and 50%
  Population Normal (%): 100%
  Population Pyknosed Nuclei (%): 7.94% and 3.17%
  Population Tubulin-Different-Phenotype (%): 31.85% and 58.33%
  Total Cell Count: 189
